Experiments:
[1] = biological target: S-adenosylmethionine synthetase (MAT 1 and MAT 2) (Rattus norvegicus, UniProt P13444+P18298); experiment: Competitive inhibitory activity against methionine adenosyltransferase; format: protein assay
How it was run: (§1)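 Rat kidney M-2 or Novikoff hepatoma M-T MAT, partially purified. Run at 37 °C, pH 8.2 (Tris, KCl, MgCl2, DTT) with 2 mM MgATP. [14C]Met at five or six levels spanning (0.5–4)×KM, with two inhibitor levels (1–3 mM) and no-inhibitor controls. 10 min, HClO4 stop, phosphocellulose disc counting. Ki from replots of double-reciprocal slopes vs inhibitor concentration.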

[2] = biological target: S-adenosylmethionine synthase isoform type-2 (Rattus norvegicus, UniProt P18298); experiment: Competitive inhibitory activity against Methionine adenosyltransferase II; how it was run: as §1
S-adenosylmethionine synthase isoform type-2, sequence (P18298 whole entry, canonical isoform): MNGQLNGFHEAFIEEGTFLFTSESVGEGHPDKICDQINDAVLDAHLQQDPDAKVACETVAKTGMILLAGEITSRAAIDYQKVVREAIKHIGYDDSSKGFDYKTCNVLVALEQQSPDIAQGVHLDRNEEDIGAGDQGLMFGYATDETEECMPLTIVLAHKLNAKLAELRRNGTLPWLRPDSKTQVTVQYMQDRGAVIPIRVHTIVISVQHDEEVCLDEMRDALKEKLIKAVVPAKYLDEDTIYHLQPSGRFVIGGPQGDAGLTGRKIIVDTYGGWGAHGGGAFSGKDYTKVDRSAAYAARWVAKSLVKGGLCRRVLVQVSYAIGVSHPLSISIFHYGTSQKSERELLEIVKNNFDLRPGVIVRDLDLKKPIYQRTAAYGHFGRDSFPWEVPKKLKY

Compound | Ki [1] [µM] | Ki [2] [µM]
CSCC(C)C(N)C(=O)O (centres undefined) | 500 | 500
CSC(C)C[C@@H](N)C(=O)O (some centres undefined) | 3200 | 2400

From ChEMBL document CHEMBL1123437, “Isozyme-specific enzyme inhibitors. 12. C- and N-methylmethionines as substrates and inhibitors of methionine adenosyltransferases of normal and hepatoma rat tissues” (J Med Chem, 1986)
